Calls of active or inactive are those of the source.
Legend:
[1] = tested on: Mus musculus; experiment: Anticonvulsant activity in Kunming mouse assessed as protection against maximal electroshock-induced seizures at 300 mg/kg, ip after 4 hrs; assay type: functional, organism-based; design: dose 300 mg/kg
Procedure, shortened: (§1)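 Maximal electroshock test in mice, five per group, dosed i.p. with suspension in 1:19 DMSO/saline plus 0.5% methylcellulose; seizures evoked at 0.5 h or 4 h after dosing. Protection defined as abolition of hind leg tonic maximal extension; scored as number protected/number tested.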

[2] = tested on: Mus musculus; experiment: Anticonvulsant activity in Kunming mouse assessed as protection against maximal electroshock-induced seizures at 100 mg/kg, ip after 4 hrs; assay type: functional, organism-based; design: dose 100 mg/kg; procedure, shortened: as §1
[3] = tested on: Mus musculus; experiment: Anticonvulsant activity in ip dosed Kunming mouse assessed as protection against maximal electroshock-induced seizures; assay type: functional
Procedure, shortened: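 Phase II quantification: mice (ten per dose) dosed i.p. with compound suspended in 1:19 DMSO/saline, 0.5% methylcellulose; MES given 30 min later, protection being abolition of hind leg tonic extension. ED50, dose protecting 50% of animals, reported with 95% confidence limits.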

[4] = tested on: Mus musculus; experiment: Anticonvulsant activity against subcutaneous pentylenetetrazole-induced seizures in Kunming mouse assessed as tonic seizures of at 50 mg/kg, ip after 0.5 hrs; assay type: functional
Procedure, shortened: (§2)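 Test agent given i.p. (suspension in 1:19 DMSO/saline, 0.5% methylcellulose); 30 min later PTZ 85 mg/kg in saline given sc. Animals kept in individual cages, watched 30 min; clonic seizures, tonic seizures and deaths counted, expressed as percent.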

[5] = tested on: Mus musculus; experiment: Toxicity in Kunming mouse assessed as thiosemicarbazide-induced lethality at 50 mg/kg, ip after 2.5 hrs; assay type: organism-based; design: dose 50 mg/kg, route intraperitoneal; details: in vivo
[6] = tested on: Mus musculus; experiment: Anticonvulsant activity against isoniazid-induced seizures in Kunming mouse assessed as tonic seizures of at 50 mg/kg, ip after 0.5 hrs; assay type: functional; details: route intraperitoneal
Procedure, shortened: (§3)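 Compounds suspended in 1:19 DMSO/saline containing 0.5% methylcellulose and given i.p.; after 30 min mice received isoniazid 250 mg/kg i.p., a dose convulsing 100% of animals. Each mouse housed singly and observed 1 h; percent of animals with clonic and tonic seizures, and lethality, recorded.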

[7] = tested on: Mus musculus; experiment: Anticonvulsant activity against isoniazid-induced seizures in Kunming mouse assessed as clonic seizures of at 50 mg/kg, ip after 0.5 hrs; assay type: functional; details: route intraperitoneal; procedure, shortened: as §3
[8] = tested on: Mus musculus; experiment: Toxicity in Kunming mouse assessed as subcutaneous pentylenetetrazole-induced lethality at 50 mg/kg, ip after 0.5 hrs; assay type: organism-based; design: dose 50 mg/kg; details: in vivo, sc
Procedure, shortened: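 Test article at 50 mg/kg i.p. in 1:19 (vol/vol) DMSO/saline with 0.5% methylcellulose. After 30 min, pentylenetetrazole at 85 mg/kg in saline was given sc. Animals were caged individually and watched for 30 min, with clonic and tonic seizures and deaths counted.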

[9] = tested on: Mus musculus; experiment: Anticonvulsant activity against thiosemicarbazide-induced seizures in Kunming mouse assessed as clonic seizures of at 50 mg/kg, ip after 2.5 hrs; assay type: functional; details: route intraperitoneal
[10] = tested on: Mus musculus; experiment: Anticonvulsant activity against subcutaneous pentylenetetrazole-induced seizures in Kunming mouse assessed as clonic seizures of at 50 mg/kg, ip after 0.5 hrs; assay type: functional; procedure, shortened: as §2
[11] = tested on: Mus musculus; experiment: Anticonvulsant activity against 3-mercaptopropionic acid-induced seizures in Kunming mouse assessed as clonic seizures of at 50 mg/kg, ip after 0.5 hrs; assay type: functional; details: route intraperitoneal
Procedure, shortened: (§4)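 Mice given test agent i.p. as suspension in 1:19 DMSO/saline with 0.5% methylcellulose; 30 min later 60 mg/kg 3-mercaptopropionic acid in saline injected sc. Latency and duration of convulsions, latency and percentage lethality recorded over 1 h after convulsant; clonic and tonic seizure incidence reported as percent of animals.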

[12] = tested on: Mus musculus; experiment: Anticonvulsant activity against thiosemicarbazide-induced seizures in Kunming mouse assessed as tonic seizures of at 50 mg/kg, ip after 2.5 hrs; assay type: functional; details: route intraperitoneal
[13] = tested on: Mus musculus; experiment: Toxicity in Kunming mouse assessed as isoniazid-induced lethality at 50 mg/kg, ip after 0.5 hrs; assay type: organism-based; design: dose 50 mg/kg, route intraperitoneal; details: in vivo
Procedure, shortened: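 Mice were dosed i.p. at 50 mg/kg with a suspension in 1:19 (vol/vol) DMSO/saline containing 0.5% methylcellulose. Isoniazid (250 mg/kg, i.p.) was given 30 min later. Mice were then housed singly and observed for 1 h, scoring clonic seizures, tonic seizures and deaths.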

[14] = tested on: Mus musculus; experiment: Anticonvulsant activity against 3-mercaptopropionic acid-induced seizures in Kunming mouse assessed as tonic seizures of at 50 mg/kg, ip after 0.5 hrs; assay type: functional; details: route intraperitoneal; procedure, shortened: as §4
[15] = tested on: Mus musculus; experiment: Toxicity in Kunming mouse assessed as 3-mercaptopropionic acid-induced lethality at 50 mg/kg, ip after 0.5 hrs; assay type: organism-based; design: dose 50 mg/kg, route intraperitoneal; details: in vivo
Procedure, shortened: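 Compound given i.p. at 50 mg/kg as a suspension in 1:19 (vol/vol) DMSO/saline (0.9% NaCl) with 0.5% methylcellulose. At 30 min, 3-mercaptopropionic acid at 60 mg/kg in saline was injected sc. Convulsion latency and duration, and the latency and percentage of lethality, were recorded over the following 1 h.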

[16] = Neurotoxicity in ip dosed Kunming mouse by rotarod test; assay type: toxicity, organism-based; details: in vivo
[17] = tested on: Mus musculus; experiment: Protective index, ratio of TD50 for neurotoxicity to ED50 for anticonvulsant activity in ip dosed Kunming mouse; assay type: functional
[18] = tested on: Mus musculus; experiment: Anticonvulsant activity in Kunming mouse assessed as protection against maximal electroshock-induced seizures at 30 mg/kg, ip after 4 hrs; assay type: functional, organism-based; design: dose 30 mg/kg; procedure, shortened: as §1
[19] = tested on: Mus musculus; experiment: Anticonvulsant activity in Kunming mouse assessed as protection against maximal electroshock-induced seizures at 100 mg/kg, ip after 30 mins; assay type: functional, organism-based; design: dose 100 mg/kg; procedure, shortened: as §1
[20] = tested on: Mus musculus; experiment: Anticonvulsant activity in Kunming mouse assessed as protection against maximal electroshock-induced seizures at 30 mg/kg, ip after 30 mins; assay type: functional, organism-based; design: dose 30 mg/kg; procedure, shortened: as §1

O=C(Cc1ccccc1)NCCO
Activity [1]: inactive

COc1ccc(/C=C/C(=O)NCCO)cc1
Activity [2]: inactive

NC(=O)N1c2ccccc2C=Cc2ccccc21 [CARBAMAZEPINE]
ED50 [3]: 8.8 mg/kg | Activity [4]: 0% | Activity [5]: 20% | Activity [6]: 0% | Activity [7]: 50% | Activity [8]: 10% | Activity [9]: 100% | Activity [10]: 100% | Activity [11]: 100% | Activity [12]: 0% | Activity [13]: 0% | Activity [14]: 0%

O=C(/C=C/c1ccccc1)NCCO [IDROCILAMIDE]
ED50 [3]: 17.7 mg/kg | Activity [15]: 10% | Activity [4]: 20% | Activity [5]: 30% | Activity [6]: 70% | TD50 [16]: 155 mg/kg | Activity [7]: 100% | Activity [8]: 10% | Ratio TD50/ED50 [17]: 8.8 | Activity [9]: 100% | Activity [10]: 100% | Activity [11]: 100% | Activity [18]: inactive | Activity [12]: 40% | Activity [13]: 20% | Activity [14]: 10%

O=C(/C=C/c1ccc2c(c1)OCO2)NCCO
ED50 [3]: 32.4 mg/kg | TD50 [16]: 105 mg/kg | Ratio TD50/ED50 [17]: 3.3 | Activity [18]: inactive

O=C(/C=C/c1ccc(Cl)cc1)NCCO
ED50 [3]: 73.4 mg/kg | TD50 [16]: 98.4 mg/kg | Activity [2]: inactive | Ratio TD50/ED50 [17]: 1.3

O=C(/C=C/c1cccc(Cl)c1)NCCO
ED50 [3]: 25 mg/kg | TD50 [16]: 127 mg/kg | Ratio TD50/ED50 [17]: 5.1 | Activity [18]: inactive | Activity [13]: 20%

O=C(/C=C/c1ccccc1F)NCCO
ED50 [3]: 35.3 mg/kg | TD50 [16]: 219 mg/kg | Ratio TD50/ED50 [17]: 6.2 | Activity [18]: inactive

CN(C)c1ccc(/C=C/C(=O)NCCO)cc1
ED50 [3]: 66.1 mg/kg | TD50 [16]: 304 mg/kg | Activity [2]: inactive | Ratio TD50/ED50 [17]: 4.6

O=C(/C=C/c1ccc(Br)cc1)NCCO
ED50 [3]: 76 mg/kg | TD50 [16]: 98.3 mg/kg | Activity [2]: inactive | Ratio TD50/ED50 [17]: 1.3

O=C(/C=C/c1ccc(F)cc1)NCCO
ED50 [3]: 45.6 mg/kg | Activity [19]: Active | TD50 [16]: 98.3 mg/kg | Activity [2]: inactive | Ratio TD50/ED50 [17]: 2.2

O=C(/C=C/c1ccc(Cl)cc1Cl)NCCO
Activity [1]: inactive

O=C(/C=C/c1ccccc1Cl)NCCO
ED50 [3]: 59 mg/kg | Activity [19]: Active | TD50 [16]: 152 mg/kg | Activity [2]: inactive | Ratio TD50/ED50 [17]: 2.6

O=C(CCc1ccccc1)NCCO
Activity [1]: inactive

O=C(/C=C/c1ccccc1Br)NCCO
ED50 [3]: 68.2 mg/kg | TD50 [16]: 228 mg/kg | Activity [2]: inactive | Ratio TD50/ED50 [17]: 3.3

O=C(NCCO)c1ccccc1
Activity [1]: inactive

Cc1ccc(/C=C/C(=O)NCCO)cc1
Activity [2]: inactive

O=C(/C=C/c1cccc(F)c1)NCCO
ED50 [3]: 17 mg/kg | Activity [20]: Active | Activity [15]: 50% | Activity [4]: 40% | Activity [5]: 40% | TD50 [16]: 211 mg/kg | Activity [8]: 20% | Ratio TD50/ED50 [17]: 12.4 | Activity [9]: 100% | Activity [10]: 100% | Activity [11]: 100% | Activity [18]: inactive | Activity [12]: 50% | Activity [14]: 30%

Reference: ChEMBL document CHEMBL1153568, “Synthesis and anticonvulsant activity of N-(2-hydroxyethyl) cinnamamide derivatives” (Eur J Med Chem, 2009)
